Laboratory results as given in ChEMBL document CHEMBL4020833, “A Systematic Exploration of Macrocyclization in Apelin-13: Impact on Binding, Signaling, Stability, and Cardiovascular Effects” (J Med Chem, 2018).
Activity calls are given as the source filed them. No cut-off for these calls is given here. Starred links: 1 amine or outer side, 2 acyl side, 3 side chain; linkers in the order of their positions; H or OH if unused. Positions of bridges follow the written chain, without caps; N, C: chain ends. Non-standard residues stand in square brackets, D forms with d. Residues, ends and D or L forms follow the SMILES beside them. X2 = N=C(N)NCCC[C@@H](C(=O)[*:2])N(CC=[*:3])[*:1]; AllylGly = C=CC[C@H](N)C(=O)O; pGlu = O=C1CC[C@@H](C(=O)O)N1; Nle = CCCC[C@H](N)C(=O)O

Legend:
Apelin receptor [1] = molecular target: T1, Apelin receptor (Homo sapiens, UniProt P35414); assay: Displacement of [125I]-[Nle75, Tyr77] Pyr1-apelin-13 from YFP-tagged human APJ receptor expressed in HEK293 cell membranes after 1 hr by gamma-counting method
T1 sequence (P35414 whole entry): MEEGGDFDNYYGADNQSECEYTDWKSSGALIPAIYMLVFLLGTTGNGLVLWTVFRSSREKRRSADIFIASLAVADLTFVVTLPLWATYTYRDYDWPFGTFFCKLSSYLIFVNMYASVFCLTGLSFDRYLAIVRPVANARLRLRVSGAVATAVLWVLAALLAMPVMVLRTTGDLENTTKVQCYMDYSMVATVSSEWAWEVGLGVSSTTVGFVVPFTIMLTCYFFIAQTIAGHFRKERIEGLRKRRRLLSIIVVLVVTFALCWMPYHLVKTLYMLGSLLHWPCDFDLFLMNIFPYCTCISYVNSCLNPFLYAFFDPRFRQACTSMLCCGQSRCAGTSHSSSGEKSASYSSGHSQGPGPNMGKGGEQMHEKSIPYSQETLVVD

[2] = AUC in Sprague-Dawley rat at 3 mg/kg, iv measured up to 120 mins by LC-MS/MS analysis; format: ADME, organism-based; parameters: dose 3 mg/kg, time < 2 hr, route intravenous; details: in vivo
How it was run: (§1)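 Male Sprague-Dawley rats (250-350g) under intramuscular ketamine/xylazine (87/13 mg/kg); compound in 350 µL normal saline given via jugular vein. Carotid blood drawn into EDTA tubes at 1, 5, 10, 15, 30, 60, 120 min (1, 2, 5, 10, 15 min for Pyr-apelin-13), centrifuged for plasma, acetonitrile precipitation with internal standard, LC-MS/MS (ESI+, MRM).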

Rattus norvegicus [3] = assay: Hypotensive activity in Sprague-Dawley rat assessed as reduction in systemic arterial blood pressure at 19.5 or 65 nmol/kg, iv administered over 10 secs; format: functional
How it was run: (§2)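 Male Sprague-Dawley rats (250-350g) anesthetized with intramuscular ketamine/xylazine (87/13 mg/kg), kept on a thermostatic pad. Carotid catheter for arterial pressure; jugular bolus of saline vehicle, then 5 min later peptide (19.6 or 65 nmol/kg; 0.25 ml over 10 s), followed by a saline flush.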

Apelin receptor [4] = molecular target: T1, Apelin receptor; assay: Activity at GFP10-tagged human APJ receptor expressed in HEK293 cells assessed as induction of RlucII-tagged beta-arrestin-2 recruitment after 30 mins by BRET assay; format: cell-based
Apelin receptor [5] = molecular target: T1, Apelin receptor; assay: Induction of human HA-tagged APJ receptor internalization expressed in HEK293 cells after 30 mins by ELISA; format: cell-based
[6] = Drug level in Sprague-Dawley rat plasma at 3 mg/kg, iv measured at 5 mins by LC-MS/MS; format: ADME, organism-based; how it was run: as §1
[7] = Half life in rat plasma at 1 mM by UPLC-MS analysis; format: ADME, cell-free
How it was run: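 Male rat plasma incubated with peptide at 37 °C for 2, 4, 7, 24 h (or 10, 20, 60, 120 min for short-lived peptides); quenched with acetonitrile-ethanol (1:1) plus nicotinamide internal standard, then UPLC-MS. Percent remaining fitted to exponential decay for half-life; means ± SEM of three independent experiments. 1 mM is the stock solution.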

Apelin receptor [8] = molecular target: T1, Apelin receptor; assay: Activity at human APJ receptor expressed in HEK293 cells assessed as dissociation of Galphai1 from Gbetagamma subunit after 5 mins by BRET assay; format: cell-based
Heart [9] = assay: Inotropic activity in Langendorff isolated-perfused Sprague-Dawley rat heart assessed as drug level causing maximum increase in left ventricular developed pressure efficacy relative to baseline control; format: functional
How it was run: (§3)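 Sprague-Dawley rat hearts isolated and perfused in Langendorff mode with increasing peptide concentrations from 0.001 to 0.3 nM. Increase in left ventricular developed pressure recorded as the inotropic read-out, expressed as % from baseline; compared with buffer by unpaired parametric t test.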

Rattus norvegicus [10] = assay: Hypotensive activity in Sprague-Dawley rat assessed as reduction in systemic arterial blood pressure at 65 nmol/kg, iv administered over 10 secs; format: functional, organism-based; how it was run: as §2
Heart [11] = assay: Inotropic activity in Langendorff isolated-perfused Sprague-Dawley rat heart assessed as increase in left ventricular developed pressure efficacy at 0.003 nM relative to baseline control; format: functional; how it was run: as §3
Heart [12] = assay: Inotropic activity in Langendorff isolated-perfused Sprague-Dawley rat heart assessed as increase in left ventricular developed pressure efficacy at 0.03 nM relative to baseline control; format: functional; details: in the assay text read “0.003 nM” for “0.03 nM”; how it was run: as §3

| Ki (Apelin receptor [1]) | EC50 (Apelin receptor [4]) | half-life at 1000 µM [7] | EC50 (Apelin receptor [8]) | Structure (SMILES) | Activity (Heart [9]) | also measured |
| --- | --- | --- | --- | --- | --- | --- |
| 0.15 nM | 57 nM | 6.8 h | 1.3 nM | CCCC[C@@H]1NC(=O)[C@@H]2CCCN2C(=O)[C@@H](NC(=O)[C@H](CCCCN)NC(=O)[C@H](Cc2cnc[nH]2)NC(=O)[C@H](CO)NC(=O)[C@H](CC(C)C)NC(=O)[C@H](CCCNC(=N)N)NC(=O)[C@@H]2CCCN2C(=O)[C@H](CCCNC(=N)N)NC(=O)[C@@H]2CCC(=O)N2)CCN(S(=O)(=O)c2ccccc2[N+](=O)[O-])C/C=C\C[C@@H](C(=O)O)NC(=O)[C@@H]2CCCN2C1=O | 3 pM | AUC at 2 h [2]: 2800 ng·h/mL; Activity (Rattus norvegicus [3]): <=40 mmHg; EC50 (Apelin receptor [5]): 45 nM; concentration at 5 min [6]: 2.5 µM |
| 9.1 nM | 512 nM | 7.7 h | 19 nM | CCCC[C@H](NC(=O)[C@@H]1CCCN1C(=O)CNC(=O)[C@@H]1C/C=C\CN(C(=O)[C@@H]2CCCN2C(=O)[C@H](CCCNC(=N)N)NC(=O)[C@@H]2CCC(=O)N2)[C@@H](CCCNC(=N)N)C(=O)N[C@@H](CC(C)C)C(=O)N[C@@H](CO)C(=O)N[C@@H](Cc2cnc[nH]2)C(=O)N1)C(=O)N1CCC[C@H]1C(=O)N[C@@H](Cc1ccccc1)C(=O)O ([pGlu]RP[X2]LSH[AllylGly]GP[Nle]PF-OH; staple (Z) 4-8) |  |  |
|  |  | 8.6 h |  | CCCC[C@@H]1NC(=O)[C@@H]2CCCN2C(=O)[C@@H](NC(=O)[C@H](CCCCN)NC(=O)[C@H](Cc2cnc[nH]2)NC(=O)[C@H](CO)NC(=O)[C@H](CC(C)C)NC(=O)[C@H](CCCNC(=N)N)NC(=O)[C@@H]2CCCN2C(=O)[C@H](CCCNC(=N)N)NC(=O)[C@@H]2CCC(=O)N2)C/C=C\C[C@@H](C(=O)O)NC(=O)[C@@H]2CCCN2C1=O [listing 1 of 2 here] |  | Ki (Apelin receptor [1]; hek293): 1.1 nM; AUC at 2 h [2]: 4100 ng·h/mL; EC50 (Apelin receptor [4]; hek293): 272 nM; EC50 (Apelin receptor [5]; hek293): 469 nM; concentration at 5 min [6]: 5.6 µM; EC50 (Apelin receptor [8]; hek293): 19 nM |
| 509 nM |  | 0.7 h |  | CCCC[C@H](NC(=O)[C@@H]1CCCN1C(=O)CNC(=O)[C@H](CCCCN)NC(=O)[C@H](Cc1cnc[nH]1)NC(=O)[C@@H]1C/C=C\C[C@H](NC(=O)[C@@H]2CCC(=O)N2)C(=O)N2CCC[C@H]2C(=O)N[C@@H](CCCNC(=N)N)C(=O)N[C@@H](CC(C)C)C(=O)N1)C(=O)N1CCC[C@H]1C(=O)N[C@@H](Cc1ccccc1)C(=O)O |  |  |
| 1.4 nM | 400 nM | 6.6 h | 20 nM | CC(C)C[C@H](NC(=O)[C@H](CCCNC(=N)N)NC(=O)[C@@H]1CCCN1C(=O)[C@H](CCCNC(=N)N)NC(=O)[C@@H]1CCC(=O)N1)C(=O)N[C@@H](CO)C(=O)N[C@H]1C/C=C\C[C@@H](C(=O)N2CCC[C@H]2C(=O)N[C@@H](Cc2ccccc2)C(=O)O)NC(=O)[C@@H]2CCCN2C(=O)CNC(=O)[C@H](CCCCN)NC1=O ([pGlu]RPRLS[AllylGly]KGP[AllylGly]PF-OH; staple (Z) 7-11) |  |  |
| 5.7 nM | 834 nM | 0.8 h | 23 nM | CCCC[C@H](NC(=O)[C@@H]1CCCN1C(=O)CNC(=O)[C@H](CCCCN)NC(=O)[C@H](Cc1cnc[nH]1)NC(=O)[C@H](CO)NC(=O)[C@@H]1C/C=C\C[C@H](N)C(=O)N[C@@H](CCCNC(=N)N)C(=O)N2CCC[C@H]2C(=O)N[C@@H](CCCNC(=N)N)C(=O)N1)C(=O)N1CCC[C@H]1C(=O)N[C@@H](Cc1ccccc1)C(=O)O |  |  |

Further lines, the compound ahead of its results:

| Structure (SMILES) | Ki (Apelin receptor [1]) | EC50 (Apelin receptor [4]) | half-life at 1000 µM [7] | EC50 (Apelin receptor [8]) | Activity (Heart [9]) | also measured |
| --- | --- | --- | --- | --- | --- | --- |
| CCCC[C@@H]1NC(=O)[C@@H]2CCCN2C(=O)CNC(=O)[C@@H](NC(=O)[C@H](Cc2cnc[nH]2)NC(=O)[C@H](CO)NC(=O)[C@H](CC(C)C)NC(=O)[C@H](CCCNC(=N)N)NC(=O)[C@@H]2CCCN2C(=O)[C@H](CCCNC(=N)N)NC(=O)[C@@H]2CCC(=O)N2)C/C=C\C[C@@H](C(=O)N[C@@H](Cc2ccccc2)C(=O)O)NC1=O ([pGlu]RPRLSH[AllylGly]GP[Nle][AllylGly]F-OH; staple (Z) 8-12) | 14 nM | 825 nM | 4.6 h | 30 nM |  |  |
| CCCC[C@H](NC(=O)[C@@H]1CCCN1C(=O)CNC(=O)[C@H](CCCCN)NC(=O)[C@@H]1C/C=C\C[C@H](NC(=O)[C@H](CCCNC(=N)N)NC(=O)[C@@H]2CCC(=O)N2)C(=O)N[C@@H](CCCNC(=N)N)C(=O)N[C@@H](CC(C)C)C(=O)N[C@@H](CO)C(=O)N1)C(=O)N1CCC[C@H]1C(=O)N[C@@H](Cc1ccccc1)C(=O)O |  |  | 3.9 h |  | Active | Activity (Rattus norvegicus [3]): <=40 mmHg |
| CCCC[C@@H]1NC(=O)[C@@H]2CCCN2C(=O)[C@@H](NC(=O)[C@@H](CCCCN)NC(=O)[C@H](Cc2cnc[nH]2)NC(=O)[C@H](CO)NC(=O)[C@H](CC(C)C)NC(=O)[C@H](CCCNC(=N)N)NC(=O)[C@@H]2CCCN2C(=O)[C@H](CCCNC(=N)N)NC(=O)[C@@H]2CCC(=O)N2)C/C=C\C[C@@H](C(=O)O)NC(=O)[C@@H]2CCCN2C1=O |  |  |  |  |  | Activity (Rattus norvegicus [10]): Active |
| CCCC[C@@H]1NC(=O)[C@@H]2CCCN2C(=O)[C@@H](NC(=O)[C@H](CCCCN)NC(=O)[C@H](Cc2cnc[nH]2)NC(=O)[C@H](CO)NC(=O)[C@H](CC(C)C)NC(=O)[C@H](CCCNC(=N)N)NC(=O)[C@@H]2CCCN2C(=O)[C@H](CCCNC(=N)N)NC(=O)[C@@H]2CCC(=O)N2)C/C=C\C[C@@H](C(=O)O)NC(=O)[C@@H]2CCCN2C1=O [listing 2 of 2 here] |  |  |  |  | 3 pM | Efficacy (Heart [11]): 217% |
| CSCC[C@H](NC(=O)[C@@H]1CCCN1C(=O)CNC(=O)[C@H](CCCCN)NC(=O)[C@H](Cc1cnc[nH]1)NC(=O)[C@H](CO)NC(=O)[C@H](CC(C)C)NC(=O)[C@H](CCCNC(=N)N)NC(=O)[C@@H]1CCCN1C(=O)[C@H](CCCNC(=N)N)NC(=O)[C@@H]1CCC(=O)N1)C(=O)N1CCC[C@H]1C(=O)N[C@@H](Cc1ccccc1)C(=O)O |  |  |  |  | 30 pM | AUC at 2 h [2]: 3.33 ng·h/mL; Efficacy (Heart [12]): 81% |
| CCCC[C@H](NC(=O)[C@@H]1C/C=C\C[C@H](NC(=O)[C@H](CC(C)C)NC(=O)[C@H](CCCNC(=N)N)NC(=O)[C@@H]2CCCN2C(=O)[C@H](CCCNC(=N)N)NC(=O)[C@@H]2CCC(=O)N2)C(=O)N[C@@H](Cc2cnc[nH]2)C(=O)N[C@@H](CCCCN)C(=O)NCC(=O)N1)C(=O)N1CCC[C@H]1C(=O)N[C@@H](Cc1ccccc1)C(=O)O ([pGlu]RPRL[AllylGly]HKG[AllylGly][Nle]PF-OH; staple (Z) 6-10) | 268 nM |  | 4.1 h |  |  |  |
| C=CC[C@H](NC(=O)[C@@H]1CCCN1C(=O)[C@H](CCCC)NC(=O)[C@@H]1CCCN1C(=O)[C@H](CC=C)NC(=O)[C@H](CCCCN)NC(=O)[C@H](Cc1cnc[nH]1)NC(=O)[C@H](CO)NC(=O)[C@H](CC(C)C)NC(=O)[C@H](CCCNC(=N)N)NC(=O)[C@@H]1CCCN1C(=O)[C@H](CCCNC(=N)N)NC(=O)[C@@H]1CCC(=O)N1)C(=O)O ([pGlu]RPRLSHK[AllylGly]P[Nle]P[AllylGly]-OH) | 2.1 nM | 145 nM | 2.4 h | 2 nM |  |  |
